Experimental data taken from ChEMBL document CHEMBL1144264, “Structure-activity relationship studies on ortho-substituted cinnamic acids, a new class of selective EP(3) antagonists” (Bioorg Med Chem Lett, 2005).

What was measured:
[1] = system: HEK293; assay: Inhibition of c-AMP production in HEK (EBNA) cells was determined by c-AMP assay; format: functional, HEK293-EBNA; details: Homo sapiens
How it was run: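 Functional cAMP read-out in HEK (EBNA) cells expressing the receptor: antagonism scored as reversal of EP3-mediated inhibition of cAMP production; EP2 activity scored as stimulation of cAMP production.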

[2] = biological target: T1, Prostaglandin E2 receptor EP1 subtype (Homo sapiens, UniProt P34995); assay: Binding affinity for human prostanoid EP1 receptor
T1 sequence (P34995 whole entry): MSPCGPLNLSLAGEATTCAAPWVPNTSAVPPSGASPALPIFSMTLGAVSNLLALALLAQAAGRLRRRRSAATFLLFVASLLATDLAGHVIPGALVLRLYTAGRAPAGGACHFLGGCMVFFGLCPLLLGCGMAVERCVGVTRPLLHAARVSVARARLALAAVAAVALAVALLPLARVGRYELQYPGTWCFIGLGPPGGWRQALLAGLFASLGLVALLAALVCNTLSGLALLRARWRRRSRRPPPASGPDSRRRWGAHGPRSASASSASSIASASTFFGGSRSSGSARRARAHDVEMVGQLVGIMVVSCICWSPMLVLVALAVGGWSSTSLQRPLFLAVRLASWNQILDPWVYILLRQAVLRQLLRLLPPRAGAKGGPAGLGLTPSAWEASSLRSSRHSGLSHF

[3] = biological target: Prostaglandin E2 receptor EP2 subtype (Homo sapiens, UniProt P43116); assay: Binding affinity for human prostanoid EP2 receptor
Sequence of Prostaglandin E2 receptor EP2 subtype (P43116 whole entry): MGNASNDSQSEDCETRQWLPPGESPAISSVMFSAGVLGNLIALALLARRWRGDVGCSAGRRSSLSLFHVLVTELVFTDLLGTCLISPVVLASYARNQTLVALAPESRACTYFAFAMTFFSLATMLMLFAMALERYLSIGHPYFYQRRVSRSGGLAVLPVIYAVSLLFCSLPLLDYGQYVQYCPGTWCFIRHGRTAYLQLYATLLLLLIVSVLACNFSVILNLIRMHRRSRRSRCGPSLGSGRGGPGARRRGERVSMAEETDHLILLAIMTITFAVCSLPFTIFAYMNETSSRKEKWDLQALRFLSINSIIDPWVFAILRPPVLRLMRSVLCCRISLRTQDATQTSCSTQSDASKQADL

[4] = biological target: T2, Prostaglandin E2 receptor EP3 subtype (Homo sapiens, UniProt P43115); assay: Binding affinity for human prostanoid EP3 receptor
T2 sequence (P43115 whole entry): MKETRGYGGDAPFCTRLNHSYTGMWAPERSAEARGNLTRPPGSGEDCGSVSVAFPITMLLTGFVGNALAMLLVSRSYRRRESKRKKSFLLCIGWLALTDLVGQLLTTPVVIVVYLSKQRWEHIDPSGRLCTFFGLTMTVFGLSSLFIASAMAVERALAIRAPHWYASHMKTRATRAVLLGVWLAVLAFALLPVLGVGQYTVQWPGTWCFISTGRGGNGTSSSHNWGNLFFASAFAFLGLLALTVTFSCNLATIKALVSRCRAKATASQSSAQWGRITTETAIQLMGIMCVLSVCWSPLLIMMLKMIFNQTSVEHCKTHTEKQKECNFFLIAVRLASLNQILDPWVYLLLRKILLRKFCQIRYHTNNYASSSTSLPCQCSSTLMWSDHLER

[5] = biological target: Prostaglandin E2 receptor EP4 subtype (Homo sapiens, UniProt P35408); assay: Binding affinity for human prostanoid EP4 receptor
Sequence of Prostaglandin E2 receptor EP4 subtype (P35408 whole entry): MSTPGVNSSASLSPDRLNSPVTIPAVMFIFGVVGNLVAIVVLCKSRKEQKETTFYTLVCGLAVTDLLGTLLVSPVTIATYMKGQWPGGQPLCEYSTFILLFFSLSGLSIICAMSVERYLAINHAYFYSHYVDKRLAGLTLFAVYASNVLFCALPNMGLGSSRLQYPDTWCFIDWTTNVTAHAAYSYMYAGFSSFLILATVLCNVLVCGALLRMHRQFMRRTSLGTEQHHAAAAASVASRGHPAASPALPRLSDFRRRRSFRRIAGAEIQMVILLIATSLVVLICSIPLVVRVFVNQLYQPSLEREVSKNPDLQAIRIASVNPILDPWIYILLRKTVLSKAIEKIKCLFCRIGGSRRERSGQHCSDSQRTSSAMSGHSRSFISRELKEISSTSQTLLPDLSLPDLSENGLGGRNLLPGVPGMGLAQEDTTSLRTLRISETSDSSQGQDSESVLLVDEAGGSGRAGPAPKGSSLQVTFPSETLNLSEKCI

[6] = Clearance in rats after 10 mg/kg peroral and 5 mg/kg intravenous administration as sodium salts; format: ADME, organism-based; details: rat, in vivo
How it was run: (§1)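 Male Sprague–Dawley rats, 300–400 g. Oral bioavailability, clearance (mL/min/kg), Cmax (µM, with time of peak) and half-life derived from plasma profiles.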

[7] = Maximum concentration in rats after 10 mg/kg peroral and 5 mg/kg intravenous administration as sodium salts; format: ADME, organism-based; details: rat, in vivo, po; how it was run: as §1
[8] = Bioavailability in rat (dose 10 mg/kg p.o. and 5 mg/kg i.v.) (dosed as sodium salt); format: ADME, organism-based; details: in vivo, po; how it was run: as §1
[9] = Half life in rats after 10 mg/kg peroral and 5 mg/kg intravenous administration as sodium salts; format: ADME, organism-based; details: rat, in vivo; how it was run: as §1
[10] = system: HEK293; assay: Stimulation of c-AMP production in HEK (EBNA) cells was determined by c-AMP assay; details: Homo sapiens

| Ki [2] [nM] | Ki [3] [nM] | Ki [4] [nM] | Ki [5] [nM] | clearance [6] [mL/min/kg] | Cmax [7] [µM] | bioavailability [8] [%] | half-life [9] [h] | Structure (SMILES) | Kb [1] [nM] | Kb [10] [nM] |
| --- | --- | --- | --- | --- | --- | --- | --- | --- | --- | --- |
| 24000 | 680 | 25 | 1000 | – | – | – | – | O=C(O)/C=C/c1ccccc1/C=C/Cc1ccccc1OCc1ccccc1.O=C(O)/C=C/c1ccccc1C/C=C\c1ccccc1OCc1ccccc1 | 50 | – |
| 14000 | 18 | 50 | 450 | – | – | – | – | O=C(O)/C=C/c1ccccc1/C=C/Cc1cccc(OCc2ccccc2)c1.O=C(O)/C=C/c1ccccc1C/C=C\c1cccc(OCc2ccccc2)c1 | 62 | – |
| 21000 | 630 | 2000 | 3100 | – | – | – | – | Cc1cccc(/C=C/Cc2cccc(/C=C/C(=O)O)c2)c1OCc1ccccc1.Cc1cccc(C/C=C/c2cccc(/C=C/C(=O)O)c2)c1OCc1ccccc1 | – | – |
| 16000 | 7100 | 2700 | 5700 | – | – | – | – | Cc1cccc(/C=C\Cc2ccccc2C(=O)O)c1OCc1ccccc1.Cc1cccc(C/C=C/c2ccccc2C(=O)O)c1OCc1ccccc1 | – | – |
| 21000 | 2900 | 3400 | 4300 | – | – | – | – | Cc1cccc(/C=C/Cc2ccccc2CC(=O)O)c1OCc1ccccc1.Cc1cccc(C/C=C/c2ccccc2CC(=O)O)c1OCc1ccccc1 | – | – |
| 2800 | 8700 | 260 | 830 | – | – | – | – | CC(=O)c1ccc(OCc2ccccc2)c(/C=C/Cc2ccccc2/C=C/C(=O)O)c1.CC(=O)c1ccc(OCc2ccccc2)c(C/C=C/c2ccccc2/C=C/C(=O)O)c1 | – | – |
| 7100 | 2500 | 13 | 740 | – | – | – | – | O=C(O)/C=C/c1ccccc1/C=C/Cc1cccc(CO)c1OCc1c(Cl)cccc1Cl.O=C(O)/C=C/c1ccccc1C/C=C/c1cccc(CO)c1OCc1c(Cl)cccc1Cl | – | – |
| > 100000 | 1400 | 100 | 4400 | – | – | – | – | O=C(O)/C=C/c1ccccc1/C=C/Cc1ccccc1.O=C(O)/C=C/c1ccccc1C/C=C/c1ccccc1 | – | – |
| > 100000 | 2500 | 68 | 6200 | – | – | – | – | COc1ccc(/C=C/Cc2ccccc2/C=C/C(=O)O)cc1.COc1ccc(C/C=C/c2ccccc2/C=C/C(=O)O)cc1 | – | – |
| > 20000 | 750 | 8 | 610 | – | – | – | – | COc1cc(/C=C\Cc2ccccc2/C=C/C(=O)O)ccc1OCc1ccccc1.COc1cc(C/C=C/c2ccccc2/C=C/C(=O)O)ccc1OCc1ccccc1 | 6 | – |
| – | – | – | – | – | – | – | – | Cc1cccc(/C=C/Cc2ccccc2/C=C/C(=O)O)c1OCc1ccccc1 | 17 | – |
| 17000 | 4100 | 7 | 2400 | – | – | – | – | Cc1cccc(/C=C/Cc2ccccc2/C=C/C(=O)O)c1OCc1ccc(F)cc1 | 4 | – |
| 23000 | 940 | 65 | 440 | – | – | – | – | Cc1cccc(CCCc2ccccc2CCC(=O)O)c1OCc1ccccc1 | – | – |
| 68000 | 7300 | 10 | 1600 | – | – | – | – | Cc1cccc(/C=C/Cc2ccccc2/C=C/C(=O)O)c1O | 28 | – |
| 3000 | 2100 | 10 | 930 | – | – | – | – | Cc1cccc(/C=C/C(O)c2ccccc2/C=C/C(=O)O)c1OCc1c(Cl)cccc1Cl (configuration not stated) | 30 | – |
| 45000 | 8 | 1400 | 2800 | 16 | 1.7 | 17 | 2 | O=C(O)/C=C/c1ccccc1/C=C/c1ccccc1OCc1ccccc1 | – | 3 |
| > 9000 | 1100 | 19 | 4300 | – | – | – | – | COc1cccc(CCCc2ccccc2/C=C/C(=O)O)c1OCc1ccccc1 | 29 | – |
| 6700 | 5400 | 3 | 620 | 5.8 | 25 | 74 | 2 | Cc1cccc(/C=C/Cc2ccccc2/C=C/C(=O)O)c1OCc1c(Cl)cccc1Cl | 6 | – |
| 13000 | 3900 | 9 | 1000 | – | – | – | – | Cc1cccc(C(O)/C=C/c2ccccc2/C=C/C(=O)O)c1OCc1c(Cl)cccc1Cl (configuration not stated) | 30 | – |
| > 10000 | 380 | 13 | 2900 | – | – | – | – | Cc1cccc(CCCc2ccccc2/C=C/C(=O)O)c1OCc1ccccc1 | 38 | – |
| – | 550 | 13 | 1200 | – | – | – | – | Cc1cccc(/C=C/Cc2ccccc2/C=C/C(=O)O)c1OCc1ccccc1.Cc1cccc(C/C=C/c2ccccc2/C=C/C(=O)O)c1OCc1ccccc1 (stereo in doubt; 2a) | – | – |
| 19000 | 860 | 9 | 2000 | 10 | 22 | 97 | 2 | Cc1cccc(/C=C/Cc2ccccc2/C=C/C(=O)O)c1OCc1ccccc1.Cc1cccc(C/C=C/c2ccccc2/C=C/C(=O)O)c1OCc1ccccc1 (stereo in doubt; 2a/3a) | 32 | – |

| Structure (SMILES) | Ki [2] [nM] | Ki [3] [nM] | Ki [4] [nM] | Ki [5] [nM] | clearance [6] [mL/min/kg] | Cmax [7] [µM] | bioavailability [8] [%] | half-life [9] [h] | Kb [1] [nM] | Kb [10] [nM] |
| --- | --- | --- | --- | --- | --- | --- | --- | --- | --- | --- |
| Cc1cccc(/C=C/Cc2ccc(/C=C/C(=O)O)cc2)c1OCc1ccccc1.Cc1cccc(C/C=C\c2ccc(/C=C/C(=O)O)cc2)c1OCc1ccccc1 | > 30000 | 1700 | 2900 | 5500 | – | – | – | – | – | – |
